# Measured values from ChEMBL document CHEMBL1828606, “Anticancer and radio-sensitizing evaluation of some new thiazolopyrane and thiazolopyranopyrimidine derivatives bearing a sulfonamide moiety” (Eur J Med Chem, 2011).
# Columns and labels:
# MCF7 [1] = assay: Anticancer activity against human MCF7 cells assessed as viable cells after 48 hrs by SRB assay; assay type: functional, cell-based; conditions: MCF7, 48 h
# Procedure, shortened: (§1)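 MCF7 human breast tumor cells seeded at 10⁴ cells/well and left 24 h to attach. Compounds dissolved in DMSO, added in replicate wells per concentration, 48 h at 37 °C under 5% CO₂. Cells fixed and stained 30 min with 0.4% (wt/vol) SRB in 1% acetic acid. Washed four times with 1% acetic acid, dye recovered in Tris-EDTA, read on an ELISA reader.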
# MCF7 [2] = assay: Anticancer activity against human MCF7 cells assessed as viable cells at 10 uM after 48 hrs by SRB assay relative to control; assay type: functional; procedure, shortened: as §1
# MCF7 [3] = assay: Anticancer activity against human MCF7 cells assessed as viable cells at 25 uM after 48 hrs by SRB assay relative to control; assay type: functional; procedure, shortened: as §1
# MCF7 [4] = assay: Anticancer activity against human MCF7 cells assessed as viable cells at 50 uM after 48 hrs by SRB assay relative to control; assay type: functional; procedure, shortened: as §1
# MCF7 [5] = assay: Anticancer activity against human MCF7 cells assessed as viable cells at 100 uM after 48 hrs by SRB assay relative to control; assay type: functional; procedure, shortened: as §1
# MCF7 [6] = assay: Anticancer activity against 8 Gy gamma-irradiated human MCF7 cells assessed as viable cells after 48 hrs at 10 uM by SRB assay relative to control; assay type: functional; procedure, shortened: as §1
# MCF7 [7] = assay: Anticancer activity against 8 Gy gamma-irradiated human MCF7 cells assessed as viable cells after 48 hrs at 25 uM by SRB assay relative to control; assay type: functional; procedure, shortened: as §1
# MCF7 [8] = assay: Anticancer activity against 8 Gy gamma-irradiated human MCF7 cells assessed as viable cells after 48 hrs at 50 uM by SRB assay relative to control; assay type: functional; procedure, shortened: as §1
# MCF7 [9] = assay: Anticancer activity against 8 Gy gamma-irradiated human MCF7 cells assessed as viable cells after 48 hrs at 100 uM by SRB assay relative to control; assay type: functional; procedure, shortened: as §1
# MCF7 [10] = assay: Anticancer activity against 8 Gy gamma-irradiated human MCF7 cells assessed as viable cells after 48 hrs by SRB assay; assay type: functional, cell-based; conditions: MCF7, light or radiation study; procedure, shortened: as §1
SMILES,IC50 (MCF7 [1]) [µM],fold change (FC) (MCF7 [2]),fold change (FC) (MCF7 [3]),fold change (FC) (MCF7 [4]),fold change (FC) (MCF7 [5]),fold change (FC) (MCF7 [6]),fold change (FC) (MCF7 [7]),fold change (FC) (MCF7 [8]),fold change (FC) (MCF7 [9]),IC50 (MCF7 [10]) [µM]
N#CC1=C(NC(N)=O)Oc2nc(Nc3ccc(S(N)(=O)=O)cc3)sc2C1c1ccc(Cl)cc1 (stereo not given),49.8,0.701,0.717,0.309,0.228,,,,,
CC(=O)NC1=C(C#N)C(c2ccc(Cl)cc2)c2sc(Nc3ccc(S(N)(=O)=O)cc3)nc2O1 (stereo not given),41.9,0.801,0.447,0.183,0.252,,,,,
N#CC1=C(NC(=O)CCl)Oc2nc(Nc3ccc(S(N)(=O)=O)cc3)sc2C1c1ccc(Cl)cc1 (stereo not given),43.8,0.702,0.531,0.25,0.252,,,,,
CC(=O)N(C(C)=O)C1=C(C#N)C(c2ccc(Cl)cc2)c2sc(Nc3ccc(S(N)(=O)=O)cc3)nc2O1 (stereo not given),74.3,0.913,0.511,0.234,0.617,,,,,
Nc1ncnc2c1C(c1ccc(Cl)cc1)c1sc(Nc3ccc(S(N)(=O)=O)cc3)nc1O2 (stereo not given),35.8,0.62,0.454,0.186,0.207,0.504,0.341,0.064,0.086,23.7
Nc1nc(=S)[nH]c2c1C(c1ccc(Cl)cc1)c1sc(Nc3ccc(S(N)(=O)=O)cc3)nc1O2 (stereo not given),52.8,0.814,0.639,0.241,0.325,,,,,
N#CC1=C(N)Oc2nc(Nc3ccc(S(N)(=O)=O)cc3)sc2C1c1ccc(Cl)cc1 (stereo not given),39.4,0.848,0.36,0.168,0.214,0.706,0.203,0.062,0.097,26.2
NC(=O)C1=C(N)Oc2nc(Nc3ccc(S(N)(=O)=O)cc3)sc2C1c1ccc(Cl)cc1 (stereo not given),41.8,0.815,0.499,0.169,0.21,,,,,
Nc1nc(=O)[nH]c2c1C(c1ccc(Cl)cc1)c1sc(Nc3ccc(S(N)(=O)=O)cc3)nc1O2 (stereo not given),84.1,0.9,0.56,0.265,0.654,,,,,
Cc1ccc(S(=O)(=O)NC2=C(C#N)C(c3ccc(Cl)cc3)c3sc(Nc4ccc(S(N)(=O)=O)cc4)nc3O2)cc1 (stereo not given),71.7,0.92,0.52,0.2,0.6,,,,,
NS(=O)(=O)c1ccc(Nc2nc3c(s2)C(c2ccc(Cl)cc2)c2c(nc[nH]c2=O)O3)cc1 (stereo not given),41.6,0.794,0.515,0.204,0.175,0.65,0.371,0.06,0.04,28.4
N#CC1=C(/N=C/c2ccccc2)Oc2nc(Nc3ccc(S(N)(=O)=O)cc3)sc2C1c1ccc(Cl)cc1 (stereo not given),45.2,0.93,0.206,0.295,0.324,,,,,
N#CC1=C(/N=C/c2ccc(Cl)cc2)Oc2nc(Nc3ccc(S(N)(=O)=O)cc3)sc2C1c1ccc(Cl)cc1 (stereo not given),34.6,0.634,0.24,0.257,0.304,0.462,0.124,0.143,0.182,17
N#CC1=C(NS(=O)(=O)c2ccccc2)Oc2nc(Nc3ccc(S(N)(=O)=O)cc3)sc2C1c1ccc(Cl)cc1 (stereo not given),47.5,0.697,0.492,0.239,0.361,,,,,
